Rows were chosen to be rich in hits. Some 3.5% of all compounds tested hit in one or more screens of this group.
RGS4 pot: RGS4 potentiation or activation; HEK293 M3R/inducible RGS4, carbachol calcium flux Fluo4; stronger effect = lower value; AID 463111; B-score at 10 µM; 310,000 tested, 0.92% active;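 active = B-score of the integrated calcium signal more than 4 SD below the library mean, with starting fluorescence not abnormally high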;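 also: negative B-score means reduced calcium response which marks RGS4 activation or potentiation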
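test system = M3R-expressing HEK293 line, RGS4 induced by doxycycline | probe or stimulus = carbachol at ECmax as muscarinic agonist stimulus | timing = dye loading 30 min 37 °C, buffer rest 30 min RT | signal = calcium dye Fluo4 fluorescence | evaluation = B score from integrated fluorescence ratio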
MrgX1 ag: human MrgX1 receptor agonism, primary screen | B-score at 10 µM | Q96LB2 | AID 588627 | MrgX1-HEK293 cells, Fluo-4 calcium fluorescence, agonist mode; stronger effect = higher value | 310,000 tested, 0.44% active;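 active = calcium response B-score plate-corrected fluorescence ratio at least 3 library SD, with starting fluorescence B-score inside 5 SD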
Target sequence (Q96LB2 whole entry, looked up): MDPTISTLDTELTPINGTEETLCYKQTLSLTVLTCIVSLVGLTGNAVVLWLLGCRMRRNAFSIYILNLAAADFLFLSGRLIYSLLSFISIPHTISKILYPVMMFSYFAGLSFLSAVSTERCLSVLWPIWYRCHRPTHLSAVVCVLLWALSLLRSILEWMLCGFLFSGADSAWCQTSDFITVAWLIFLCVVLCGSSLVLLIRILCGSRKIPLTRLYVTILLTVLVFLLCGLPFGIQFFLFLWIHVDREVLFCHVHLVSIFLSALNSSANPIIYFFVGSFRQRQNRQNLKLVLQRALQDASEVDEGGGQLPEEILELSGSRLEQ
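Material: MrgX1-expressing HEK293 cells; input: 15,000 cells per well; doses: test compound given as first of three sequential additions; schedule: overnight plating before 1 h dye loading; technique: Fluo-4 NW calcium-flux fluorescence, kinetic read; evaluation: baseline-normalised fluorescence change ratio, B-scored; control set: plate-wise positive and negative controls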
RGS4 block: inhibitors of human RGS4; P49798; HEK293 M3R/RGS4 inducible, Fluo-4 calcium flux; stronger effect = higher value; triggered by carbachol at its EC20; B-score at 10 µM; 310,000 tested, 0.45% active; AID 463165;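 active = B-score, a plate-corrected calcium signal, over three deviations above library mean, with baseline fluorescence within five deviations of library mean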;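 also: RGS4 expression induced by doxycycline in cells with stable M3 receptor; B-score is computed from the integrated fluorescence ratio over baseline after carbachol; higher B-score means a larger calcium signal and so more RGS4 inhibition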
MrgX1 PAM: allosterically activates human MrgX1 receptor signaling; MrgX1-HEK293, Fluo-4 calcium flux, FDSS; stronger effect = higher value; B-score at 10 µM; 310,000 tested, 0.63% active; AID 588675;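 active = plate-corrected calcium response at least 3 library SD above typical, normal starting fluorescence, not activating the receptor alone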;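 also: compound read alongside a low EC10 to EC30 dose of BAM8-22 agonist; peak minus trough fluorescence over baseline measured at the second addition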
MrgX1 antagonist: human MrgX1 receptor antagonism, primary screen; Q96LB2; MRGX1-HEK293 calcium flux, Fluo-4, BAM8-22 antagonism; stronger effect = lower value; B-score at 10 µM; 310,000 tested, 1.3% active; AID 588676;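 active = calcium-response B-score plate-corrected more than 3 library SD below zero, starting fluorescence within 5 deviations, no agonist response on first addition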;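 also: peak minus trough fluorescence over baseline after final BAM8-22 challenge near maximal dose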
RGS4 inh valid: validation of RGS4 inhibitors; 1,700 tested, 65% active; shares compounds with RGS4 block; AID 492999; calcium response, % at 10 µM; HEK293 M3R/RGS4, carbachol calcium Fluo-4 fluorescence; carbachol added at its EC20; 0 = buffer wells, 100 = carbachol control;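 active = duplicate-averaged calcium response above the buffer-only control mean plus 5 SD of those controls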;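 also: integrated fluorescence ratio F max minus min over baseline F0; higher response in RGS4-induced cells means RGS4 inhibition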
RGS4 uninduced: counter-screen for RGS4 inhibitors: effect in non-induced cells; 1,900 tested, 20% active; HEK293 M3R non-induced, carbachol calcium Fluo-4; submaximal (EC20) carbachol stimulus; buffer wells 0%, carbachol control wells 100%; shares compounds with RGS4 block; activity (percent), % at 10 µM; AID 493000; call rule not given here;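 also: RGS4 induction absent so cells express M3R without RGS4; higher means more calcium signal and flags a non-specific hit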
M3R basal Ca ctr: second RGS4 inhibitor counter-screen in uninduced cells lacking carbachol; AID 493001; 1,900 tested, 22% active; HEK293 M3R/RGS4 non-induced, Fluo-4 calcium, no carbachol; normalised: buffer wells 0%, carbachol wells 100%; calcium response (agonist-mode artifact), % at 10 µM; shares compounds with RGS4 block;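 active = duplicate-averaged calcium rise in uninduced cells above buffer wells' mean plus 5 SD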
An asterisk follows results filed as active; i = inactive; / = no result shown.

SMILES	RGS4 pot	MrgX1 ag	RGS4 block	MrgX1 PAM	MrgX1 antagonist	RGS4 inh valid	RGS4 uninduced	M3R basal Ca ctr
CCc1cc(=O)oc2cc(C)cc(O)c12	i	i	i	i	i	/	/	/
Cc1ccc(-c2cc(-c3ccc(C)o3)nc(N)c2C#N)cc1	i	i	7*	i	i	i	i	i
Cc1ccc(C(=O)OCC(=O)Nc2sc3c(c2C#N)CCCCC3)cc1NC(=O)c1ccco1	i	i	i	i	i	/	/	/
O=C(NCC(c1ccco1)N1CCc2ccccc2C1)c1ccc(Br)cc1 (stereo not given)	i	i	i	i	i	/	/	/
Cn1c(CCNC(=O)c2ccco2)nc2cc(NS(=O)(=O)c3ccccc3)ccc21	i	i	i	i	i	/	/	/
CCc1ccccc1NC(=O)CNC(=O)c1ccccc1OCc1c(C)noc1C	i	i	i	i	i	/	/	/
CCCc1nnc(NC(=O)CSc2nnc(-c3ccco3)n2C)s1	i	i	i	i	i	/	/	/
CC(=O)CCc1oc2ccc(NC(C)=O)cc2c1-c1ccc(C)o1	i	i	5.3*	i	i	i	i	i
CCOc1ccc(N2CC(C(=O)NCCc3c[nH]c4ccc(C)cc34)CC2=O)cc1 (stereo not given)	i	i	i	i	i	/	/	/
COC(=O)C(C)Sc1nc2c(c(=O)[nH]c(=O)n2C)n1CCC(C)C (stereo not given)	i	i	5.7*	i	i	26%*	56%*	i
CC(C)CNC(=O)c1cccc(NC(=O)CSc2ccccc2)c1	i	i	i	i	i	/	/	/
O=C(Oc1ccccc1)c1cccnc1Oc1ccccc1	i	i	5*	i	i	i	i	i
Nn1c(Cc2cccc3ccccc23)nnc1SCCOc1ccc(F)cc1	i	i	6.5*	i	i	i	i	i
Cc1ccc(N2C(=O)/C(=C/c3cccnc3)SC2=S)cc1	i	i	i	i	i	/	i	i
COc1ccc(N2CC(O)(c3ccc(F)cc3)[N+]3=C2CCCC3)cc1 (stereo not given)	i	i	i	i	i	/	/	/
Cc1nnc(SCCn2c(Br)nc3c2c(=O)n(C)c(=O)n3C)s1	i	i	i	i	i	/	/	/
CO[C@H]1O[C@H](CBr)[C@@H](OC(=O)c2ccccc2)[C@H](O)[C@H]1O	i	i	i	i	i	/	/	/
CN(Cc1ccccc1F)C(=O)c1ccc2c(=O)n3c(nc2c1)CCC3	i	i	i	i	i	/	/	/
Cc1ccccc1C1CC(c2ccccc2OC(F)F)Nc2ncnn21 (stereo not given)	i	i	5.3*	i	i	11%*	i	i
COc1ccc(C(=O)/C=C2/C(=O)Nc3ccccc32)cc1	i	i	7*	i	i	16%*	i	i
CCOc1ccccc1CNS(=O)(=O)c1cc(-c2cc(C)no2)ccc1OC	i	i	i	i	i	/	/	/
Cc1c(OC(C)C(=O)NCC(O)c2ccccc2)ccc2c3c(c(=O)oc12)CCC3 (stereo not given)	i	i	i	i	i	/	/	/
O=C(NCc1ccc(F)cc1)C(c1ccccc1)N(CC1CCCO1)C(=O)Cn1nnc2ccccc21 (stereo not given)	i	i	i	i	i	/	/	/
Cc1csc(NC(=O)CCCC(=O)O)c1-c1nc2ccccc2s1	i	i	6.2*	i	i	32%*	48%*	i
CCn1nc(NS(=O)(=O)c2ccc([N+](=O)[O-])cc2)c2cc3cccc(C)c3nc21	i	i	17*	i	i	22%*	37%*	i

Screening data deposited in PubChem by Johns Hopkins Ion Channel Center.
